According to ChEMBL document CHEMBL2046422, “Structure-activity relationship of nonacidic quinazolinone inhibitors of human microsomal prostaglandin synthase 1 (mPGES 1)” (J Med Chem, 2012):

Experiments:
[1] = biological target: Prostaglandin G/H synthase 1 (Homo sapiens) (UniProt P23219); test: Inhibition of COX1 in human whole blood assessed as residual TXB2 level at 10 uM after 1 hr by LC-MS/MS analysis relative to control
In short: (§1)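 Human venous blood was drawn without additives, and compound was added. Samples clotted at 37 °C for 1 h; negative controls were chilled on ice at once. After 5 min on ice, plasma was separated at 4 °C. It was mixed with H₃PO₄, EDTA, BHT and deuterated internal standards, then put through solid-phase extraction. TXB₂ and PGD₂ were measured by LC-MS/MS, relative to vehicle-treated blood.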

[2] = biological target: T1, 5-lipoxygenase/FLAP (Homo sapiens) (UniProt P09917+P20292); test: Inhibition of 5-lipoxygenase/FLAP in calcium ionophore-stimulated human whole blood assessed as residual 15(s)HETE level at 10 uM preincubated for 15 mins prior to calcium ionophore-stimulation measured after 15 mins by LC-MS/MS analysis; type: protein-complex assay
In short: (§2)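 Heparinized human whole blood (500 μL) was preincubated with compound for 15 min at 37 °C. It was then stimulated with 20 μM calcium ionophore A23187 in autologous plasma for 15 min at 37 °C and chilled on ice for 5 min. Plasma was collected by centrifugation at 4 °C. Eicosanoids were recovered by liquid–liquid extraction with deuterated internal standards and quantified by LC-MS/MS (MRM). Levels are relative to vehicle-treated blood.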

[3] = biological target: T2, Prostaglandin E synthase (Homo sapiens) (UniProt O14684); test: Inhibition of mPGES-1 in IL1beta and TNFalpha-stimulated human HeLa cells assessed as PGE2 level at 10 uM after 24 hrs by LC-MS/MS analysis relative to control; type: cell-based
T2 sequence (whole entry): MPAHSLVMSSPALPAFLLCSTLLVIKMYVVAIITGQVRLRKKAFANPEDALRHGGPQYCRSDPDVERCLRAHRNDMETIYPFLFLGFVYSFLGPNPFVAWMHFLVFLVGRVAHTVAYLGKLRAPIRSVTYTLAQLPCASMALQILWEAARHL
In short: (§3)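 HeLa cells (2 × 10⁴) were grown 24 h at 37 °C. The medium was then replaced with IL-1β (1 ng/mL) + TNFα (5 ng/mL), or PBS for unstimulated controls, together with compound at 1, 10 or 100 μM, or DMSO, for 24 h at 37 °C. Supernatant PGE₂ was quantified by LC-MS/MS after solid-phase extraction with deuterated standards. Inhibition is percent of DMSO control corrected for unstimulated background, SEM, n ≥ 3.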

[4] = biological target: T3, Prostaglandin G/H synthase 2 (Homo sapiens) (UniProt P35354); test: Inhibition of COX2 in LPS-stimulated human whole blood assessed as residual PGE2 level at 100 uM preincubated for 15 mins prior to LPS-stimulation measured after 24 hrs by LC-MS/MS analysis relative to control
T3 sequence (whole entry): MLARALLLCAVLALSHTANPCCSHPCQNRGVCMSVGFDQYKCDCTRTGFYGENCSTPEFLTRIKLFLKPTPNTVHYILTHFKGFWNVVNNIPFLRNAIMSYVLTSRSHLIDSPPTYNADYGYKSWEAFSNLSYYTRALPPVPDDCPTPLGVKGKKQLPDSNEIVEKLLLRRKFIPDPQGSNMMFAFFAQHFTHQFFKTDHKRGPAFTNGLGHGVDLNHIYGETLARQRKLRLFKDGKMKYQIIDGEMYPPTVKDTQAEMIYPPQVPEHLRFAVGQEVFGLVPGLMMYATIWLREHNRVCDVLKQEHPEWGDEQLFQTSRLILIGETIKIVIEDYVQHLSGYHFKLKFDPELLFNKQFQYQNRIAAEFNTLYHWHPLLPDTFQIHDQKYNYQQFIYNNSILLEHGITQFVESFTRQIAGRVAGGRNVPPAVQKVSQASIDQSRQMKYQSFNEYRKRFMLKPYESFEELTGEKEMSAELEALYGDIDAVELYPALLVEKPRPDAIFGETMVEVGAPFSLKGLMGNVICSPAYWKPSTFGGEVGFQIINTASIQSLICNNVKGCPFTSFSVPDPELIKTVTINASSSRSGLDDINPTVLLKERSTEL
In short: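 Human whole blood received compound in DMSO plus acetylsalicylic acid (10 μg/mL) to block COX-1, 15 min at 37 °C. LPS (10 μg/mL final) in autologous plasma was added to induce COX-2/mPGES-1, and blood was incubated 24 h at 37 °C. Samples were chilled on ice 5 min, and plasma prostaglandins were extracted by solid-phase extraction and quantified by LC-MS/MS. Values are relative to vehicle.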

[5] = biological target: Prostaglandin G/H synthase 1 (Homo sapiens) (UniProt P23219); test: Inhibition of COX1 in human whole blood assessed as residual PGD2 level at 10 uM after 1 hr by LC-MS/MS analysis relative to control; in short: as §1
[6] = biological target: T4, Prostaglandin E synthase (Homo sapiens, UniProt O14684); test: Inhibition of mPGES-1 derived from IL1beta and TNFalpha stimulated human HeLa cells microsomal fraction using PGH2 as substrate preincubated for 30 mins prior to substrate addition measured after 1 min by LC-MS/MS analysis
T4 sequence (O14684 whole entry): T2 sequence (whole entry)
In short: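 Microsomes were pelleted by ultracentrifugation and resuspended in buffer with 2.5 mM GSH; protein was measured by Bradford. Screening used 1 μM final compound, and IC₅₀ (95% CI) came from increasing concentrations. PGE₂ was read by LC-MS/MS after solid-phase extraction with deuterated standards; n ≥ 3.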

[7] = biological target: T1, 5-lipoxygenase/FLAP (Homo sapiens); test: Inhibition of 5-lipoxygenase/FLAP in calcium ionophore-stimulated human whole blood assessed as residual 12(s)HETE level at 10 uM preincubated for 15 mins prior to calcium ionophore-stimulation measured after 15 mins by LC-MS/MS analysis; type: protein-complex assay; in short: as §2
[8] = biological target: T2, Prostaglandin E synthase (Homo sapiens); test: Inhibition of mPGES-1 in IL1beta and TNFalpha-stimulated human HeLa cells assessed as PGE2 level after 24 hrs by LC-MS/MS analysis; type: cell-based; in short: as §3
[9] = biological target: T3, Prostaglandin G/H synthase 2 (Homo sapiens); test: Inhibition of human recombinant COX2-mediated PGE2 synthesis using PGH2 as substrate at 1 uM by LC-MS/MS analysis relative to control
In short: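 Direct enzyme test with a COX inhibitor screening kit, run per the kit protocol: COX-1 was ovine, COX-2 human recombinant. […] Prostaglandins were quantified by LC-MS/MS after solid-phase extraction. Mean of n ≥ 3.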

[10] = biological target: T2, Prostaglandin E synthase (Homo sapiens); test: Inhibition of mPGES-1 in IL1beta and TNFalpha-stimulated human HeLa cells assessed as PGE2 level at 1 uM after 24 hrs by LC-MS/MS analysis relative to isolated enzyme
[11] = biological target: T1, 5-lipoxygenase/FLAP (Homo sapiens); test: Inhibition of 5-lipoxygenase/FLAP in calcium ionophore-stimulated human whole blood assessed as residual LTB4 level at 10 uM preincubated for 15 mins prior to calcium ionophore-stimulation measured after 15 mins by LC-MS/MS analysis; type: protein-complex assay; in short: as §2
[12] = biological target: T1, 5-lipoxygenase/FLAP (Homo sapiens); test: Inhibition of 5-lipoxygenase/FLAP in calcium ionophore-stimulated human whole blood assessed as 5(s)HETE level at 10 uM preincubated for 15 mins prior to calcium ionophore-stimulation measured after 15 mins by LC-MS/MS analysis; type: protein-complex assay; parameters: scale not given: the % may be the effect or the level left; in short: as §2

Sequence of Prostaglandin G/H synthase 1 (Homo sapiens) (P23219 whole entry): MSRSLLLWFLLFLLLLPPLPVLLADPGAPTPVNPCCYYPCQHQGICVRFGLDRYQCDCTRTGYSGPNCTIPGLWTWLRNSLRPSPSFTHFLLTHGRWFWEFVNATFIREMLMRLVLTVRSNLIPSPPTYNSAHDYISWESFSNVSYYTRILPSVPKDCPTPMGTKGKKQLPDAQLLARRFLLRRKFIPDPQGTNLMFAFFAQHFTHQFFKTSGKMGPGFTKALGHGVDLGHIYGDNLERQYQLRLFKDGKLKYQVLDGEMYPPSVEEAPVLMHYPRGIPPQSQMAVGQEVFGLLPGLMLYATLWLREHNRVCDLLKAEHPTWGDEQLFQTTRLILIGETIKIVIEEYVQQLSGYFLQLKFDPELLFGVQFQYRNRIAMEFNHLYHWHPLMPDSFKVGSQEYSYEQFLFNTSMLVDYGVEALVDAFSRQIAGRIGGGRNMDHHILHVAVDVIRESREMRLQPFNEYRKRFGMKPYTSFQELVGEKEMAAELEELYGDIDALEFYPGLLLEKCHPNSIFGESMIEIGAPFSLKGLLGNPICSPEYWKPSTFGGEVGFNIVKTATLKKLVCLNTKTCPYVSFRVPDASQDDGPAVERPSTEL

Activity [1] [%]	Activity [2] [%]	inhibition [3] [%]	Activity [4] [%]	Activity [5] [%]	IC50 [6] [µM]	Activity [7] [%]	inhibition [8]	inhibition [9] [%]	potency shift [10] [%]	Activity [11] [%]	Activity [12] [%]	SMILES
89	80	97	50	91.7	0.21	85.5	Dose-dependent effect	2.5	28	70.9	67.8	CCCc1nc2ccc(NC(=O)c3ccccc3Cl)cc2c(=O)n1Cc1ccc(-c2cccc(OC)c2)cc1
97.3	93.8	–	174	96.1	–	93.2	Dose-dependent effect	< 0	–	151	157	CCCc1nc2ccc(NC(=O)c3ccccc3Cl)cc2c(=O)n1Cc1ccc(-c2ccc(Cl)cc2)cc1
86.4	94.2	70	52.1	84.9	0.22	110	Dose-dependent effect	5.8	–	71.9	74.8	CCCc1nc2ccc(NC(=O)c3ccccc3Cl)cc2c(=O)n1Cc1ccc(-c2ccccc2)cc1

Second part, the molecule before the results:

SMILES	Activity [1] [%]	Activity [2] [%]	inhibition [3] [%]	Activity [4] [%]	Activity [5] [%]	IC50 [6] [µM]	Activity [7] [%]	inhibition [8]	inhibition [9] [%]	potency shift [10] [%]	Activity [11] [%]	Activity [12] [%]
CCCc1nc2ccc(NC(=O)c3ccccc3Cl)cc2c(=O)n1Cc1ccc(-c2cccc(Cl)c2)cc1	90	83.1	–	51.2	98.5	0.13	80	Dose-dependent effect	6.7	–	83	79
CCCc1nc2ccc(NC(=O)c3ccccc3C)cc2c(=O)n1Cc1cccc(Cl)c1	81.9	83.4	–	53	128	0.26	88.9	Dose-dependent effect	< 0	–	72.7	74.4
CCCc1nc2ccc(NC(=O)c3c(F)cccc3Cl)cc2c(=O)n1Cc1cccc(Cl)c1	84.4	111	–	54.7	89.4	0.37	123	Dose-dependent effect	< 0	–	94.1	92.1
CCCc1nc2ccc(NC(=O)c3ccccc3Cl)cc2c(=O)n1Cc1cccc(Cl)c1	90.4	90.3	–	37.4	86.5	0.36	92.8	Dose-dependent effect	< 0	–	93.7	92
